In the library only some 9.6% were active in any assay of this set; here they are far more common.
TNAP act hiacc: TNAP activators at high phosphate acceptor level, primary screen, biochemical, luminescence, uHTS; AID 1136, 2008; Alkaline phosphatase, tissue-nonspecific isozyme (Homo sapiens), P05186; 200,000 tested, under 10 active; purified TNAP, CDP-star luminescence, 1 M DEA, 30 min; stronger effect = higher value; 0 = EDTA background, 1 = DMSO-only activity; activation factor at 20 µM;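 active = activation factor at least 2 at 20 µM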
Target sequence (P05186 whole entry, looked up): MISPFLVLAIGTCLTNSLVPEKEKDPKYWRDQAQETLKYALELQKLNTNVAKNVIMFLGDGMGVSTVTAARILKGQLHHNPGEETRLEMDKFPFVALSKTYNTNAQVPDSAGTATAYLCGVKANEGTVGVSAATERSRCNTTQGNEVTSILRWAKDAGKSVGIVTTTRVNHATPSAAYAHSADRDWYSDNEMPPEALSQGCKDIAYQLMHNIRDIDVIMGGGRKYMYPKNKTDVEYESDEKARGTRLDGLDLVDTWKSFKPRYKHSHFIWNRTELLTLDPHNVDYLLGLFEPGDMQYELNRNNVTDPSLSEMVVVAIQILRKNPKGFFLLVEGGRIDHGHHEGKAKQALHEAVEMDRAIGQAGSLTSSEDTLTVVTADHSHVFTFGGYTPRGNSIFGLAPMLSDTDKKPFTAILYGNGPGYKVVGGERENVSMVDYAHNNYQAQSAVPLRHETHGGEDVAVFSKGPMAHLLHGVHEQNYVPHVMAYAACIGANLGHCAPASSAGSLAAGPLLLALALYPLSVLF
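Assay system: human TNAP; Input: enzyme diluted 1/800 final; Reagent: CDP-star luminogenic substrate at 100 µM final; Timing: 30 min, room temperature; Signal: luminescence; Evaluation: TNAP activation factor scaled between EDTA and DMSO control wells.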
PTEN del growth: growth suppression of PTEN-null HCT116, primary screen, cell-based, CellTiter-Glo. hit rate 1.2% among 140,000. AID 827, 2007. HCT116 PTEN-null viability, 60 h; stronger effect = lower value. viability, % at 10 µM;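 active = viability at or below a set limit, 4 SD under the median of all tested compounds, cut at about 3.7% in these data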;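 note: PTEN knockout HCT116 line with beta catenin targeted HCT116 as companion control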
L major viab: Leishmania major promastigote growth inhibition, primary screen; Leishmania major promastigotes, resazurin fluorescence viability; inhibition, % at 10 µM; hit rate 9% among 200,000; AID 1063, 2008; in the data active = inhibition above about 50%;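 note: promastigotes grown with compound for 44 hours at 28 °C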
TNAP inh noacc: human TNAP enzyme inhibitors, primary screen, biochemical, luminescent, no phosphate acceptor, uHTS. Alkaline phosphatase, tissue-nonspecific isozyme (Homo sapiens), P05186. purified TNAP, CDP-star luminescence, 30 min. inhibition, % at 20 µM. hit rate 0.26% among 200,000. AID 1012, 2008;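 active = tissue-nonspecific alkaline phosphatase inhibition above about 50% at 20 µM in the single-dose screen, limit read from the data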;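 note: 0% = DMSO negative control and 100% = EDTA positive control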
bCat KO growth: primary screen for growth suppressors in beta-catenin knockout HCT116 cells (colon tumor, human) | HCT116 beta-catenin knockout viability, CellTiter-Glo, 60 h; stronger effect = lower value | hit rate 1.5% among 140,000 | AID 818, 2007 | viability, % at 10 µM;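 active = viability at or under a set limit, the compound median less 4 SD, cut at about 6% in these data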;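 note: 0% = Hyamine 1622 control at 20 µM and 100% = untreated cell control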
TNAP inh hi DEA: human TNAP enzyme inhibitors, primary screen, biochemical, luminescent, high phosphate acceptor level, uHTS; Alkaline phosphatase, tissue-nonspecific isozyme (Homo sapiens), P05186; purified TNAP, CDP-star luminescence, 1 M DEA; inhibition, % at 20 µM; hit rate 0.03% among 200,000;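 active = over 50% inhibition of tissue-nonspecific alkaline phosphatase at 20 µM in the single-dose screen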;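 note: plate controls were DMSO wells for no effect and EDTA-quenched wells as full inhibition for full effect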
Starred values were filed as active, the others as inactive; . = no result shown.

SMILES	TNAP act hiacc	PTEN del growth	L major viab	TNAP inh noacc	bCat KO growth	TNAP inh hi DEA
CCn1ccnc1CN(C)C(=O)CCc1nnc(CCCc2ccccc2)o1	1.1	.	-6	-12	.	-6
O=[N+]([O-])c1ccc(CNC2CCCc3ccccc32)cc1 (stereo unspecified)	1	.	83*	-5	.	-2
COc1ccc(N2CCN(C(=O)c3cc4c(-c5cccc(OC)c5)nn(C)c4s3)CC2)cc1	1	81	62*	-1	79	-1
Fc1ccc(-c2csc3ncnc(Nc4ccc(N5CCOCC5)cc4)c23)cc1	1	38	65*	-7	34	-4
CCN(CC)S(=O)(=O)c1cccc(NC(=O)c2cc(=O)[nH]c3ccccc23)c1	1	82	-6	-11	91	-1
CC(=O)/C(=N\Nc1ccccc1)Sc1cccc2cccnc12	1	103	-5	-11	93	0
COc1cc(-c2nnc(CSc3nnc(Nc4ccc(C(C)C)cc4)s3)o2)cc(OC)c1OC	1	39	71*	-30	57	-2
COc1ccc(-c2csc(N=C(N)N)n2)cc1	1.1	.	60*	-1	.	-5
Cc1cccc(C)c1OCc1nnc2c3cnn(C)c3ncn12	1	108	4	74*	102	-2
COc1ccc(NS(=O)(=O)c2ccc(O)c(C(=O)OCC(=O)Nc3ccc4c(c3)OCCO4)c2)cc1	1.1	98	-8	3	96	-9
COc1ccc(C(CCNC(C)c2ccccc2)c2ccc(F)cc2)cc1 (stereo unspecified)	1	1.4*	100*	-16	1.4*	-2
CCCCCc1c(C)nc(Nc2nc(C)c3cc(OC)ccc3n2)[nH]c1=O	1	64	99*	-22	57	-3
CCCc1cc(C(N)=O)c(NC(=O)c2cc(C)on2)s1	1.1	87	55*	-11	96	-6
O=C(O)Cn1ncn(-c2ccc(OC(F)(F)F)cc2)c1=O	1	.	-4	-1	.	-3
O=C(CNS(=O)(=O)/C=C/c1ccccc1)OC1CCOC1=O (stereo unspecified)	1	.	0	2	.	1
Cc1ccc(-n2ncc3c2ncn2c(C)nnc32)cc1C	1	88	2	84*	87	0
O=C(O)CCCCCNS(=O)(=O)c1c(Cl)cccc1Cl	1	100	-3	-9	93	4
Cc1ccccc1-c1nc(CN2CCC(C(=O)NCCCN3CC(C)CC(C)C3)CC2)c(C)o1 (stereo unspecified)	1.1	36	76*	-17	32	-13
COc1ccc(S(=O)(=O)N2CCCCCC2)cc1NC(=O)Cc1cc(OC)c(OC)c(OC)c1	1	90	100*	-17	102	0
O=C(CSc1nnnn1-c1ccc(F)cc1)NCc1cccs1	1	.	-6	-6	.	0
Cc1cc(=O)oc2cc(NC(=O)C3CCCC3)ccc12	1	.	101*	-6	.	-2
COc1ccc(OC)c(C(=O)CSc2nc3ccccc3n2CC(=O)NC(C)(C)C)c1	1	104	61*	-19	98	-1
Cc1nc(-c2cccc(Br)c2)ccc1C(=O)O	1	.	-13	-12	.	-5
CC(C)CCNC(=O)COC(=O)c1cc(Br)c(Br)s1	1	.	-1	-6	.	1
Oc1ccccc1C1CC(c2cccs2)=NC(c2ccc(Cl)cc2)N1 (stereo unspecified)	1	.	49	-2	.	3
SMILES	TNAP act hiacc	PTEN del growth	L major viab	TNAP inh noacc	bCat KO growth	TNAP inh hi DEA
CCCCN1CNC(=S)N(Cc2ccccc2)C1	1	90	-6	7	89	2
CCNC(=S)Nc1cc(OCC)c(NC(=O)c2ccco2)cc1OCC	1	100	51*	4	102	0
O=C(Cc1ccccc1)Nc1cccc(N2C(=O)C=CC2=O)c1	1	90	3	-16	98	-3
Brc1ccccc1OCCCN1CCCCCC1	1	.	90*	-7	.	-4
CCCOc1ccc(/C=C/C(=O)Nc2ccc([N+](=O)[O-])cc2)cc1	1	13	16	-1	11	0
CCNS(=O)(=O)c1ccc(OC)c(C(=O)NC2CCCCC2)c1	1	.	4	2	.	3
CCOC(=O)C1=C(O)/C(=C/c2cccc(OC)c2O)N=C1C	0.7	.	63*	26	.	28
CCOc1ccc(/C=N/OCC(=O)Nc2cc(C)on2)cc1	1	93	60*	-3	86	0
CCOC(=O)C(Cc1ccccc1)C(=O)Nc1cccc2ccccc12 (stereo unspecified)	1	85	8	-12	89	-2
O=C(O)/C=C/C(=O)Nc1ccc(S(=O)(=O)N2CCCC2)cc1	1.1	.	-7	-12	.	-5
CC(C)n1cc(/C=N\NC(=O)c2cc3c(ccc4ccccc43)o2)c2ccccc21	1	90	97*	-7	100	-1
C=CCOC(=O)C(C#N)c1nc2ccccc2nc1N1CCN(Cc2ccc3c(c2)OCO3)CC1 (stereo unspecified)	0.9	87	58*	5	96	8
COc1cccc(NC(=O)CC2SC(=Nc3ccccc3)NC2=O)c1 (stereo unspecified)	1	86	6	8	85	2
NC(N)=N/N=C/c1ccc(OCc2ccccc2)cc1	1.1	1.8*	101*	-8	1.7*	-7
CC(=O)NCc1nc2ccccc2n1Cc1ccccc1C	1	103	-2	-1	94	-3
CCOC(=O)/C(C#N)=C/c1cccc(F)c1	1.1	.	-1	-12	.	-6
COc1ccc(NC(=O)c2ccccc2-c2ccccc2)c(C)c1	1	.	-9	-6	.	1
Clc1ccc(C[n+]2cc(-c3ccccc3)n3c2CCCCC3)c(Cl)c1	1.1	.	100*	-16	.	-7
C=CCOc1ccc2nnc(C)n2n1	1.1	104	11	-6	98	-6

Source: PubChem
